# According to ChEMBL document CHEMBL2086283, “Novel 4-aminoquinoline-pyrimidine based hybrids with improved in vitro and in vivo antimalarial activity” (ACS Med Chem Lett, 2012):
# Active and inactive are the calls of the source. The calls are words filed in the database; no cut-off is given here.
# What was measured:
# Plasmodium berghei [1] = test: Antimalarial activity against Plasmodium berghei infected in mouse assessed as suppression in parasitemia at 100 mg/kg, po administered QD for 3 days measured on day 5 relative to control; assay type: functional
# In short: (§1)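 P. berghei-infected mice, 5 per group, dosed by oral gavage once daily on days 0, 1 and 2 postinfection, with a vehicle control arm. Mice were followed to day 28 postinfection for apparent toxicity, parasitemia and survival. Parasitemia suppression is expressed against mean vehicle-control parasitemia set as 100%, and cure is the number cured per 5 mice.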
# Plasmodium berghei [2] = test: Antimalarial activity against Plasmodium berghei infected in mouse assessed as suppression in parasitemia at 100 mg/kg, po administered QD for 3 days measured on day 7 relative to control; assay type: functional; in short: as §1
# Mus musculus [3] = test: Toxicity in mouse infected with Plasmodium berghei assessed as host survival at 100 mg/kg, po administered QD for 3 days measured on day 28; assay type: organism-based; set-up: dose 100 mg/kg, route oral; settings: in vivo, 72 h
# Plasmodium berghei [4] = test: Antimalarial activity Plasmodium berghei infected in mouse assessed as mean survival time at 100 mg/kg, po administered QD for 3 days (reference value: 15.2 days); assay type: functional
# Plasmodium berghei [5] = test: Antimalarial activity Plasmodium berghei infected in mouse assessed as cure from infection at 100 mg/kg, po administered QD for 3 days measured on day 28; assay type: functional, organism-based; set-up: dose 100 mg/kg; in short: as §1
# Vero [6] = test: Cytotoxicity against african green monkey Vero cells up to 60 uM after 48 hrs by neutral red assay; assay type: cell-based; settings: chlorocebus sabaeus
# In short: (§2)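 Mammalian cell cytotoxicity was measured as IC50 in Vero (monkey kidney fibroblasts), LLC-PK11 (pig kidney epithelial) and HepG2 (human hepatoma) cells. The highest concentration tested was 60 μM. Values are the mean of two independent experiments ± SD.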
# [7] = Cytotoxicity against pig LLC-PK11 cells up to 60 uM after 48 hrs by neutral red assay; assay type: cell-based, Sus scrofa; settings: llc-pk11, 48 h; in short: as §2
# HepG2 = test: Cytotoxicity against human HepG2 cells up to 60 uM after 48 hrs by neutral red assay; assay type: cell-based; settings: hepg2, 48 h; in short: as §2
# Vero [8] = test: Cytotoxicity against african green monkey Vero cells after 48 hrs by neutral red assay; assay type: cell-based; settings: chlorocebus sabaeus; in short: as §2
# [9] = Selectivity index, ratio of IC50 for african green monkey Vero cells to IC50 for chloroquine-sensitive Plasmodium falciparum D6; assay type: toxicity, cell-based; settings: read-out: Ratio IC50
# In short: (§3)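 SI is the IC50 for cytotoxicity to Vero cells (monkey kidney fibroblasts) divided by the antimalarial IC50 against the named P. falciparum clone. Cytotoxicity was tested up to 60 μM.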
# Plasmodium falciparum [10] = test: Antiplasmodial activity against chloroquine-resistant Plasmodium falciparum W2 infected in red blood cells up to 19 uM after 72 hrs by parasitic LDH assay; assay type: functional, organism-based
# In short: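 In vitro P. falciparum growth inhibition (D6 CQ-sensitive clone; W2 CQ-resistant clone). IC50 is the concentration giving 50% growth inhibition. Values are the average of two independent experiments ± SD. Highest concentration tested 19 μM.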
# Plasmodium falciparum [11] = test: Antiplasmodial activity against chloroquine-sensitive Plasmodium falciparum D6 infected in red blood cells after 72 hrs by parasitic LDH assay; assay type: functional, organism-based; settings: D6, 72 h
# Plasmodium falciparum [12] = test: Antiplasmodial activity against chloroquine-resistant Plasmodium falciparum W2 infected in red blood cells after 72 hrs by parasitic LDH assay; assay type: functional, organism-based; settings: W2, 72 h
# Plasmodium falciparum [13] = test: Ratio of chloroquine IC50 to compound IC50 for chloroquine-sensitive Plasmodium falciparum D6; assay type: functional
# Plasmodium falciparum [14] = test: Ratio of chloroquine IC50 to compound IC50 for chloroquine-resistant Plasmodium falciparum W2; assay type: functional
# [15] = Selectivity index, ratio of IC50 for african green monkey Vero cells to IC50 for chloroquine-resistant Plasmodium falciparum W2; assay type: toxicity, cell-based; settings: read-out: Ratio IC50; in short: as §3
# Plasmodium berghei [16] = test: Antimalarial activity against Plasmodium berghei infected in mouse assessed as suppression in parasitemia at 3.3 mg/kg, po administered QD for 3 days measured on day 5 relative to control; assay type: functional; in short: as §1
# Plasmodium berghei [17] = test: Antimalarial activity against Plasmodium berghei infected in mouse assessed as suppression in parasitemia at 10 mg/kg, po administered QD for 3 days measured on day 5 relative to control; assay type: functional; in short: as §1
# Plasmodium berghei [18] = test: Antimalarial activity against Plasmodium berghei infected in mouse assessed as suppression in parasitemia at 30 mg/kg, po administered QD for 3 days measured on day 5 relative to control; assay type: functional; in short: as §1
# Plasmodium berghei [19] = test: Antimalarial activity against Plasmodium berghei infected in mouse assessed as suppression in parasitemia at 3.3 mg/kg, po administered QD for 3 days measured on day 7 relative to control; assay type: functional; in short: as §1
# Plasmodium berghei [20] = test: Antimalarial activity against Plasmodium berghei infected in mouse assessed as suppression in parasitemia at 10 mg/kg, po administered QD for 3 days measured on day 7 relative to control; assay type: functional; in short: as §1
# Plasmodium berghei [21] = test: Antimalarial activity against Plasmodium berghei infected in mouse assessed as suppression in parasitemia at 30 mg/kg, po administered QD for 3 days measured on day 7 relative to control; assay type: functional; in short: as §1
# Mus musculus [22] = test: Toxicity in mouse infected with Plasmodium berghei assessed as host survival at 3.3 mg/kg, po administered QD for 3 days measured on day 28; assay type: organism-based; set-up: dose 3.3 mg/kg, route oral; settings: in vivo, 72 h
# Mus musculus [23] = test: Toxicity in mouse infected with Plasmodium berghei assessed as host survival at 10 mg/kg, po administered QD for 3 days measured on day 28; assay type: organism-based; set-up: dose 10 mg/kg, route oral; settings: in vivo, 72 h
# Mus musculus [24] = test: Toxicity in mouse infected with Plasmodium berghei assessed as host survival at 30 mg/kg, po administered QD for 3 days measured on day 28; assay type: organism-based; set-up: dose 30 mg/kg, route oral; settings: in vivo, 72 h
# Plasmodium berghei [25] = test: Antimalarial activity Plasmodium berghei infected in mouse assessed as mean survival time at 3.3 mg/kg, po administered QD for 3 days (reference value: 15.2 days); assay type: functional
# Plasmodium berghei [26] = test: Antimalarial activity Plasmodium berghei infected in mouse assessed as mean survival time at 10 mg/kg, po administered QD for 3 days (reference value: 15.2 days); assay type: functional
# Plasmodium berghei [27] = test: Antimalarial activity Plasmodium berghei infected in mouse assessed as mean survival time at 30 mg/kg, po administered QD for 3 days (reference value: 15.2 days); assay type: functional
# Plasmodium berghei [28] = test: Antimalarial activity Plasmodium berghei infected in mouse assessed as cure from infection at 3.3 mg/kg, po administered QD for 3 days measured on day 28; assay type: functional, organism-based; set-up: dose 3.3 mg/kg; in short: as §1
# Plasmodium berghei [29] = test: Antimalarial activity Plasmodium berghei infected in mouse assessed as cure from infection at 10 mg/kg, po administered QD for 3 days measured on day 28; assay type: functional, organism-based; set-up: dose 10 mg/kg; in short: as §1
# Plasmodium berghei [30] = test: Antimalarial activity Plasmodium berghei infected in mouse assessed as cure from infection at 30 mg/kg, po administered QD for 3 days measured on day 28; assay type: functional; in short: as §1
# Plasmodium falciparum [31] = test: Ratio of artemesin IC50 to compound IC50 for chloroquine-sensitive Plasmodium falciparum D6; assay type: functional
Structure (SMILES),Activity (Vero [6]),Activity [7],Activity (HepG2),selectivity ratio [9],IC50 (Plasmodium falciparum [11]),IC50 (Plasmodium falciparum [12]),Ratio IC50 (Plasmodium falciparum [13]),Ratio IC50 (Plasmodium falciparum [14]),selectivity ratio [15],Activity (Plasmodium berghei [16]),Activity (Plasmodium berghei [17]),Activity (Plasmodium berghei [18]),Activity (Plasmodium berghei [19]),Activity (Plasmodium berghei [20]),Activity (Plasmodium berghei [21]),Activity (Mus musculus [22]),Activity (Mus musculus [23]),Activity (Mus musculus [24]),MST (Plasmodium berghei [25]),MST (Plasmodium berghei [26]),other results
CCN(CC)CCCC(C)Nc1ccnc2cc(Cl)ccc12 (stereo unspecified) [CHLOROQUINE],Non-toxic,Non-toxic,Non-toxic,–,–,–,–,–,–,–,–,–,–,–,–,–,–,–,–,–,Activity (Plasmodium berghei [1]): 100%; Activity (Plasmodium berghei [2]): 100%; Activity (Mus musculus [3]): Non-toxic; MST (Plasmodium berghei [4]): 28 days; Activity (Plasmodium berghei [5]): inactive
CCc1nc(N)nc(N)c1-c1ccc(Cl)cc1 [PYRIMETHAMINE],–,–,–,1820,–,–,–,–,–,–,–,–,–,–,–,–,–,–,–,–,IC50 (Vero [8]): 18200 nM; Activity (Plasmodium falciparum [10]): inactive
CCN1CCN(c2nc(C)cc(NCCCNc3ccnc4cc(Cl)ccc34)n2)CC1,Non-toxic,Non-toxic,Non-toxic,> 10000,6 nM,60 nM,6,6,> 1000,20.1%,73.9%,100%,19.1%,27.1%,100%,Toxic,Toxic,Non-toxic,20.2 days,15.2 days,MST (Plasmodium berghei [27]): 27.2 days; Activity (Plasmodium berghei [28]): inactive; Activity (Plasmodium berghei [29]): inactive; Activity (Plasmodium berghei [30]): 20%; Ratio IC50 (Plasmodium falciparum [31]): 2
Cc1cc(NCCNc2ccnc3cc(Cl)ccc23)nc(N2CCN(C)CC2)n1,Non-toxic,Non-toxic,Non-toxic,> 12000,5 nM,30 nM,6,6,> 2000,23.5%,97%,100%,35.2%,2%,100%,Toxic,Toxic,Non-toxic,19.2 days,21.4 days,MST (Plasmodium berghei [27]): 28 days; Activity (Plasmodium berghei [28]): inactive; Activity (Plasmodium berghei [29]): inactive; Activity (Plasmodium berghei [30]): 80%; Ratio IC50 (Plasmodium falciparum [31]): 2
